Activity calls are given as the source filed them. The rule behind the calls is not given here.
Columns and labels:
[1] = molecular target: T1, Amyloid-beta precursor protein (Homo sapiens, UniProt P05067); assay: Disaggregation of self-induced amyloid beta (1 to 42) (unknown origin) at 25 uM measured by Thioflavin T based fluorometric assay relative to control
[2] = molecular target: T1, Amyloid-beta precursor protein; assay: Inhibition of self-induced amyloid beta (1 to 42) (unknown origin) aggregation by T-fluorescence assay relative to control; conditions: read-out: IC50
Outline: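 IC50 by ThT fluorescence (excitation 446 nm, emission 490 nm). Computed only where inhibition of self-induced Aβ1-42 aggregation at 25 μM exceeded 90%. Triplicate; mean of three independent experiments.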

[3] = molecular target: Butyrylcholinesterase (Rattus norvegicus, UniProt Q9JKC1); assay: Inhibition of rat serum BuChE by Ellman's method
Sequence of Butyrylcholinesterase (Q9JKC1 whole entry): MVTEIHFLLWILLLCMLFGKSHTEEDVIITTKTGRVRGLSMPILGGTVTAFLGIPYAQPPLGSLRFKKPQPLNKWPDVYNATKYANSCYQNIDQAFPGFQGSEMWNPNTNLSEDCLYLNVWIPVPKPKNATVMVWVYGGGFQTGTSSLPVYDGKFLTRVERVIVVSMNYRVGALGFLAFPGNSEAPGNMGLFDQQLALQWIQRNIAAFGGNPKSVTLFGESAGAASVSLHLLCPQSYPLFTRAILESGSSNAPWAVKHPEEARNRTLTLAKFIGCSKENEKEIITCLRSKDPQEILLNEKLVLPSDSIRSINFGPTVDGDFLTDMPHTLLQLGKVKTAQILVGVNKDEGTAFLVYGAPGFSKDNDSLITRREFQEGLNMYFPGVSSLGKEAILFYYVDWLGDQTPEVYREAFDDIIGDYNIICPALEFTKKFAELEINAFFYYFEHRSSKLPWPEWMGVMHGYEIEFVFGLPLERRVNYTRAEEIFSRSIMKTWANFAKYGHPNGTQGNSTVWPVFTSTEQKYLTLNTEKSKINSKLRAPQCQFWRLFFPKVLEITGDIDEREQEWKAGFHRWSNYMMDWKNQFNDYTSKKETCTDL

[4] = molecular target: T2, Acetylcholinesterase (Electrophorus electricus, UniProt O42275); assay: Inhibition of electric eel AChE using acetylthiocholine iodide as substrate by Ellman's method
T2 sequence (O42275 whole entry): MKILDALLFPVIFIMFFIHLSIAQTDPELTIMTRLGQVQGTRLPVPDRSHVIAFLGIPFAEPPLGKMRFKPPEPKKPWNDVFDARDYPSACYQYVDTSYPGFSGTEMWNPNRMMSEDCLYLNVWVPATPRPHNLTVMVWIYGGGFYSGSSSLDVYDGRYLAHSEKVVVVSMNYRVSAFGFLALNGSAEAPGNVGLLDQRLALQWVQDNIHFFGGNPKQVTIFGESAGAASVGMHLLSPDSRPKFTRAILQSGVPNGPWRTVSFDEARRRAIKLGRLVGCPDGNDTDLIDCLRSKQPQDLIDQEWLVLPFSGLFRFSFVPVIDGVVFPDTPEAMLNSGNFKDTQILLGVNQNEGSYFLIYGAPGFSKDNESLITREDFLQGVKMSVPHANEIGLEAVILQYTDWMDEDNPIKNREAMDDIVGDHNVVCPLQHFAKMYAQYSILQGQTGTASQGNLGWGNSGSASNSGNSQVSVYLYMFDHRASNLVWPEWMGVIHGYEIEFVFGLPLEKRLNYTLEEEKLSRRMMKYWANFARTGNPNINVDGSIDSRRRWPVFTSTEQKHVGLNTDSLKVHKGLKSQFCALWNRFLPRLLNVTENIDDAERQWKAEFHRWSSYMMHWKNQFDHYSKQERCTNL

[5] = molecular target: Acetylcholinesterase (Electrophorus electricus) (UniProt O42275); assay: Mixed type inhibition of electric eel AChE assessed as decrease in Vmax by reciprocal Lineweaver-Burk plot analysis; conditions: dose 0.5-2 µM
Sequence of Acetylcholinesterase (Electrophorus electricus) (O42275 24-633 limits assumed): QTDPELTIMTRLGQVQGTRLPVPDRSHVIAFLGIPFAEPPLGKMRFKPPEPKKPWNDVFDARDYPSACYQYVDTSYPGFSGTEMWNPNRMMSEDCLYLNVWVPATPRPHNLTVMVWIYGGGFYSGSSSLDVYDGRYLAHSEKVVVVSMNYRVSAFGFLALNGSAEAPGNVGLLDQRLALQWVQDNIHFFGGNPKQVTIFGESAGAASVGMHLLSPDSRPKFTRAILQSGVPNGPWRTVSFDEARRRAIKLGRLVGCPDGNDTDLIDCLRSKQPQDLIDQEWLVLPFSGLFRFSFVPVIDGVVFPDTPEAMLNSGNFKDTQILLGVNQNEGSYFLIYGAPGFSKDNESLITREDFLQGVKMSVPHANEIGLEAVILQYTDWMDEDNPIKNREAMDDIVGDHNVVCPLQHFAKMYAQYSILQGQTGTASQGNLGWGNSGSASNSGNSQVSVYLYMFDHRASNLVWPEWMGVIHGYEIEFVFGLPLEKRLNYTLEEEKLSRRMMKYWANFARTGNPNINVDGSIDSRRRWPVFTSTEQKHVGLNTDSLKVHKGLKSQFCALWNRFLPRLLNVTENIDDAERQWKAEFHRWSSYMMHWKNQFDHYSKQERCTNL

[6] = molecular target: Acetylcholinesterase (Electrophorus electricus) (UniProt O42275); assay: Mixed type inhibition of electric eel AChE assessed as increase in Km by reciprocal Lineweaver-Burk plot analysis; conditions: dose 0.5-2 µM
[7] = molecular target: T2, Acetylcholinesterase; assay: Mixed type inhibition of electric eel AChE by reciprocal Lineweaver-Burk plot analysis
[8] = Metal chelating activity assessed as compound-Cu2+ complex formation by measuring maximum absorption wavelength shifted from 444 nm to 460 nm by UV-Visible spectrophotometry
Outline: (§1)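 UV-vis spectra recorded from 200 to 600 nm on a multimode reader. Metals tested as CuCl2, FeSO4, ZnCl2 and AlCl3.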

[9] = Metal chelating activity assessed as compound Zn2+ complex formation by UV-Visible spectrophotometry; outline: as §1
[10] = molecular target: T1, Amyloid-beta precursor protein; assay: Inhibition of Cu2+ induced amyloid beta (1 to 42 residues) (unknown origin) aggregation at 25 uM by thioflavin-T fluorescence method relative to control
[11] = molecular target: T3, Amine oxidase [flavin-containing] B (Homo sapiens, UniProt P27338); assay: Inhibition of human recombinant MAO-B by multimode plate reader assay
T3 sequence (P27338 whole entry): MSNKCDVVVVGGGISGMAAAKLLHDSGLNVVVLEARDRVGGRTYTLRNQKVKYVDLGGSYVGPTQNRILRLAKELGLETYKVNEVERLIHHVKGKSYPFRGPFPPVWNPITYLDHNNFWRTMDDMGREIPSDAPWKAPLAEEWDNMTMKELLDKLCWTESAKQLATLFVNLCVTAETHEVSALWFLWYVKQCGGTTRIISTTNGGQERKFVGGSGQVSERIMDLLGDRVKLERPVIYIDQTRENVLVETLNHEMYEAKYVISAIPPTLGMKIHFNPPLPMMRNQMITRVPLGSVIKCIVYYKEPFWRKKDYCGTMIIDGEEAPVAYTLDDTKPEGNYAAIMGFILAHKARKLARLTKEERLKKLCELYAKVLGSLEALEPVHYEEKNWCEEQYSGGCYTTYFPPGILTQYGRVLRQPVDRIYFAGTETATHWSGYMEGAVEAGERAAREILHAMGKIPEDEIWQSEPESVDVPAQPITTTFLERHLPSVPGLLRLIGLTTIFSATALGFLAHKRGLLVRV

[12] = molecular target: T4, Amine oxidase [flavin-containing] A (Homo sapiens, UniProt P21397); assay: Inhibition of human recombinant MAO-A by multimode plate reader assay
T4 sequence (P21397 whole entry): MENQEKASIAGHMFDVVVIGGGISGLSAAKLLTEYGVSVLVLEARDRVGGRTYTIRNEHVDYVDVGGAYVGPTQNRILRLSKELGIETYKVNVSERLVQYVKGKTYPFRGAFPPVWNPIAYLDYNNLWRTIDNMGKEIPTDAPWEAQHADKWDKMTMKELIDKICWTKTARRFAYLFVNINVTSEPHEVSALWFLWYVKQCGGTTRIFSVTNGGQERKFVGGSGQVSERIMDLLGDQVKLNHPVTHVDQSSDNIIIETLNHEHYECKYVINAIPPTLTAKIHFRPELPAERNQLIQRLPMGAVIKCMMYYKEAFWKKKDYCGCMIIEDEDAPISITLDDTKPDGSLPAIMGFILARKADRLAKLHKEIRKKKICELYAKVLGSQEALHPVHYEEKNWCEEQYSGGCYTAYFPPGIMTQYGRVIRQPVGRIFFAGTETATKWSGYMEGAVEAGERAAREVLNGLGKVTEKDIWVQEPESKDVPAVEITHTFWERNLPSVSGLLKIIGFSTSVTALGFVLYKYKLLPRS

[13] = species: Homo sapiens; assay: Selectivity index, ratio of IC50 for recombinant human MAO-A to IC50 for recombinant human MAO-B
Outline: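 Selectivity index taken as IC50(hMAO-A)/IC50(hMAO-B). IC50 values are mean ± SEM from three experiments.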

[14] = test system: PC-12; assay: Cytotoxicity against rat PC12 cells assessed as cell viability by MTT assay relative to control; assay type: functional
[15] = test system: PC-12; assay: Neuroprotective activity against H2O2-induced cytotoxicity in rat PC12 cells assessed as increase in cell viability at 10 uM by MTT assay; assay type: functional
Outline: (§2)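 PC12 cells exposed to 100 μM H2O2, with or without compound. Viability read by MTT reduction relative to control. Trolox 100 μM is the reference.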

[16] = test system: PC-12; assay: Neuroprotective activity against H2O2-induced cytotoxicity in rat PC12 cells assessed as increase in cell viability at 1 uM by MTT assay; assay type: functional; outline: as §2
[17] = test system: PC-12; assay: Neuroprotective activity against H2O2-induced cytotoxicity in rat PC12 cells assessed as increase in cell viability by LDH assay; assay type: functional, cell-based
Outline: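 PC12 cells exposed to H2O2, with or without compound. Membrane damage read as LDH release into the supernatant. Trolox is the reference.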

[18] = Permeability of the compound by PAMPA; assay type: ADME; conditions: read-out: permeability
Outline: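 PAMPA-BBB. Assay validated against 11 commercial drugs with reported permeability values.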

[19] = Acute toxicity in KM mouse assessed as abnormal behavior upto 1000 mg/kg, po administered as single dose measured for 14 days; assay type: organism-based; conditions: in vivo, 336 h, time 14 day
Outline: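 Kunming mice, n = 10 per group, fasted overnight with free access to water, given one oral dose of 67.5, 125, 250, 500 or 1000 mg/kg. Housed on a 12 h light/dark cycle at 20–22 °C, 40–70% relative humidity. Abnormal behaviour and mortality observed continuously for the first 4 h, intermittently over the next 24 h, then occasionally to 14 days.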

[20] = test system: Mus musculus; assay: Antialzheimer activity in scopolamine-induced po dosed KM mouse model of memory impairment assessed as increase in latency time treated for 7 days followed by training trial at 1 hr post dose and subsequent scopolamine challenge at 30 mins post training trial and measured post last dose by step-down passive avoidance test; assay type: functional, organism-based; conditions: dose 2.3-20.4 mg/kg, time 7.0 day
Outline: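 Mice orally dosed at 2.3, 6.8 and 20.4 mg/kg, with donepezil 5.0 mg/kg p.o. as positive control, 1 h before training trial. Scopolamine 3 mg/kg i.p. given 30 min later. Training trial uses a 0.5 mA, 2 s foot shock on stepping down from the block. Step-down latency is measured as the test trial 24 h after training. n = 10 per group.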

T1 sequence (P05067 whole entry): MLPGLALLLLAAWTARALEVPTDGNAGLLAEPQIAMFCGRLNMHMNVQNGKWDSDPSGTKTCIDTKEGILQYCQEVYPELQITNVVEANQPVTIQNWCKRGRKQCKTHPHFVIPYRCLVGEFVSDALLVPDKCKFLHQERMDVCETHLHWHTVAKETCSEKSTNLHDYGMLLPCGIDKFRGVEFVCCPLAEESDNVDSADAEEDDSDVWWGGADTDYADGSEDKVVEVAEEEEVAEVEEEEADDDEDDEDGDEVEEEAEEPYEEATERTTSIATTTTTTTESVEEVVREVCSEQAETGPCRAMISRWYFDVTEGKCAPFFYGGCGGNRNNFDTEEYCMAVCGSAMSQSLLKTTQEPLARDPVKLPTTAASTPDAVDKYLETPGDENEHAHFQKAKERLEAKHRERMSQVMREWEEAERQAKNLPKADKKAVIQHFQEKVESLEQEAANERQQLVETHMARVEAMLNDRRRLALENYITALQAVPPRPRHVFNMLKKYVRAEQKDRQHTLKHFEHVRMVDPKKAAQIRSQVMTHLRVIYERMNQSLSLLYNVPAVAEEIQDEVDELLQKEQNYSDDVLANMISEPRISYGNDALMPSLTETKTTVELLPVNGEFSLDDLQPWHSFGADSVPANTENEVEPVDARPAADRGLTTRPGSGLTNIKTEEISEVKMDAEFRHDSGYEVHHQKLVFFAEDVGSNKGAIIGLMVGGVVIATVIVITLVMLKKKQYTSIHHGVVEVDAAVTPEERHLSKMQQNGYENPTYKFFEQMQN

Question: Which results are given for CCN(CCCCOc1ccc(C(=O)/C=C/c2ccc(N(C)C)cc2)c(O)c1)Cc1ccccc1N(C)C?
Answer: Activity [1]: 95.1%; IC50 [2]: 880 nM; IC50 [3]: 236000 nM; IC50 [4]: 690 nM; inhibition [5]: Active; inhibition [6]: Active; Ki [7]: 500 nM; Activity [8]: Active; Activity [9]: inactive; inhibition [10]: 95.3%; IC50 [11]: 1000 nM; IC50 [12]: 18400 nM; Selectivity Index [13]: 18.4; Activity [14]: >50 µM; Activity [15]: 88.1%; Activity [16]: 70.9%; Activity [17]: Active; Papp [18]: 13.4 ×10⁻⁶ cm/s; Activity [19]: Non-Toxic; Activity [20]: Dose-Dependent Effect
